Experimental data from ChEMBL document CHEMBL4346684, “Synthesis and structure-bactericidal activity relationships of non-ketolides: 9-Oxime clarithromycin 11,12-cyclic carbonate featured with three-to eight-atom-length spacers at 3-OH” (Eur J Med Chem, 2019).
Converted amounts (≈) assume the structure as drawn.

Assays:
Format in all cases: functional
Streptococcus pneumoniae [1] = assay: Antimicrobial activity against erythromycin-susceptible Streptococcus pneumoniae ATCC 49619 incubated in CAMHB medium for 20 to 24 hrs by two-fold microbroth dilution method
Streptococcus pneumoniae [2] = assay: Antimicrobial activity against mef-encoded erythromycin resistant Streptococcus pneumoniae PU09 incubated in CAMHB medium for 20 to 24 hrs by two-fold microbroth dilution method
Streptococcus pneumoniae [3] = assay: Bactericidal activity against erythromycin-susceptible Streptococcus pneumoniae ATCC 49619 assessed as reduction in colony formation incubated in CAMHB medium for 20 to 24 hrs followed by 24 hrs subculturing in the medium without test compound
Streptococcus pneumoniae [4] = assay: Ratio of MBC to MIC for erythromycin-susceptible Streptococcus pneumoniae ATCC 49619
Streptococcus pneumoniae [5] = assay: Bactericidal activity against mef-encoded erythromycin resistant Streptococcus pneumoniae PU09 assessed as reduction in colony formation incubated in CAMHB medium for 20 to 24 hrs followed by 24 hrs subculturing in the medium without test compound
Streptococcus pyogenes [6] = assay: Antimicrobial activity against inducibly erythromycin resistant Streptococcus pyogenes 01-968 expressing i-ermA incubated in CAMHB medium for 20 to 24 hrs by two-fold microbroth dilution method
Streptococcus pyogenes [7] = assay: Bactericidal activity against inducibly erythromycin resistant Streptococcus pyogenes 01-968 expressing i-ermA assessed as reduction in colony formation incubated in CAMHB medium for 20 to 24 hrs followed by 24 hrs subculturing in the medium without test compound
Streptococcus pyogenes [8] = assay: Ratio of MBC to MIC for inducibly erythromycin resistant Streptococcus pyogenes 01-968 expressing i-ermA
Staphylococcus aureus [9] = assay: Antimicrobial activity against constitutively erythromycin resistant and methicillin resistant Staphylococcus aureus PU20 expressing c-ermC incubated in CAMHB medium for 20 hrs by two-fold microbroth dilution method; conditions: PU20, 20 h
Procedure, shortened: (§1)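 Purified fresh Staphylococcus isolate at about 5×10^5 CFU/ml final in CAMHB, 35 °C for 20 h. Each run included ATCC strains and reference antibiotics as QC, plus an antibiotic-free growth control.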

Staphylococcus aureus [10] = assay: Bactericidal activity against constitutively erythromycin resistant and methicillin-resistant Staphylococcus aureus PU20 expressing c-ermC assessed as reduction in colony formation incubated in CAMHB medium for 20 hrs followed by 24 hrs subculturing in the medium without test compound
Staphylococcus aureus [11] = assay: Ratio of MBC to MIC for constitutively erythromycin resistant and methicillin-resistant Staphylococcus aureus PU20 expressing c-ermC
Staphylococcus aureus [12] = assay: Antimicrobial activity against inducibly erythromycin-resistant and methicillin resistant Staphylococcus aureus PU32 expressing i-ermA incubated in CAMHB medium for 20 hrs by two-fold microbroth dilution method; conditions: PU32, 20 h; procedure, shortened: as §1
Staphylococcus aureus [13] = assay: Bactericidal activity against inducibly erythromycin-resistant and methicillin resistant Staphylococcus aureus PU32 expressing i-ermA assessed as reduction in colony formation incubated in CAMHB medium for 20 hrs followed by 24 hrs subculturing in the medium without test compound
Moraxella catarrhalis [14] = assay: Antimicrobial activity against erythromycin-susceptible Moraxella catarrhalis 13L332 incubated in CAMHB medium for 20 hrs by two-fold microbroth dilution method; conditions: 13L332, 20 h
Procedure, shortened: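 Clinical isolates and ATCC strains, purified by plate activation and used fresh; inoculum about 5×10^5 CFU/ml final. Grown in CAMHB at 35 °C for 20 h.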

Moraxella catarrhalis [15] = assay: Bactericidal activity against erythromycin-susceptible Moraxella catarrhalis 13L332 assessed as reduction in colony formation incubated in CAMHB medium for 20 hrs followed by 24 hrs subculturing in the medium without test compound
Moraxella catarrhalis [16] = assay: Ratio of MBC to MIC for erythromycin-susceptible Moraxella catarrhalis 13L332
Streptococcus pneumoniae [17] = assay: Ratio of MBC to MIC for mef-encoded erythromycin resistant Streptococcus pneumoniae PU09

SMILES	MIC (Streptococcus pneumoniae [1])	MIC (Streptococcus pneumoniae [2])	MBC (Streptococcus pneumoniae [3])	Ratio (Streptococcus pneumoniae [4])	MBC (Streptococcus pneumoniae [5])	MIC (Streptococcus pyogenes [6])	MBC (Streptococcus pyogenes [7])	Ratio (Streptococcus pyogenes [8])	MIC (Staphylococcus aureus [9])	MBC (Staphylococcus aureus [10])	Ratio (Staphylococcus aureus [11])	MIC (Staphylococcus aureus [12])	MBC (Staphylococcus aureus [13])	MIC (Moraxella catarrhalis [14])	MBC (Moraxella catarrhalis [15])	Ratio (Moraxella catarrhalis [16])	Ratio (Streptococcus pneumoniae [17])
CC[C@H]1OC(=O)[C@H](C)[C@@H](OCC#Cc2ccc(C(=O)c3ccccc3)s2)[C@H](C)[C@@H](O[C@@H]2O[C@H](C)C[C@H](N(C)C)[C@H]2O)[C@](C)(OC)C[C@@H](C)/C(=N\OC)[C@H](C)[C@H]2OC(=O)O[C@@]21C	8 µg/mL (≈ 9.21 µM)	4 µg/mL (≈ 4.6 µM)	16 µg/mL (≈ 18.4 µM)	2	8 µg/mL (≈ 9.21 µM)	4 µg/mL (≈ 4.6 µM)	8 µg/mL (≈ 9.21 µM)	2	32 µg/mL (≈ 36.8 µM)	> 256 µg/mL	>8	> 256 µg/mL	> 256 µg/mL	8 µg/mL (≈ 9.21 µM)	16 µg/mL (≈ 18.4 µM)	2	–
CC[C@H]1OC(=O)[C@H](C)[C@@H](OCC#Cc2ccc(OCc3ccccc3)cc2)[C@H](C)[C@@H](O[C@@H]2O[C@H](C)C[C@H](N(C)C)[C@H]2O)[C@](C)(OC)C[C@@H](C)/C(=N\OC)[C@H](C)[C@H]2OC(=O)O[C@@]21C	8 µg/mL (≈ 9.25 µM)	8 µg/mL (≈ 9.25 µM)	32 µg/mL (≈ 37 µM)	4	16 µg/mL (≈ 18.5 µM)	4 µg/mL (≈ 4.62 µM)	8 µg/mL (≈ 9.25 µM)	2	32 µg/mL (≈ 37 µM)	256 µg/mL (≈ 296 µM)	8	> 256 µg/mL	> 256 µg/mL	8 µg/mL (≈ 9.25 µM)	8 µg/mL (≈ 9.25 µM)	1	2
CC[C@H]1OC(=O)[C@H](C)[C@@H](OCC#Cc2ccc(-c3ccccn3)s2)[C@H](C)[C@@H](O[C@@H]2O[C@H](C)C[C@H](N(C)C)[C@H]2O)[C@](C)(OC)C[C@@H](C)/C(=N\OC)[C@H](C)[C@H]2OC(=O)O[C@@]21C	4 µg/mL (≈ 4.75 µM)	8 µg/mL (≈ 9.5 µM)	16 µg/mL (≈ 19 µM)	4	16 µg/mL (≈ 19 µM)	8 µg/mL (≈ 9.5 µM)	64 µg/mL (≈ 76 µM)	8	256 µg/mL (≈ 304 µM)	256 µg/mL (≈ 304 µM)	1	> 256 µg/mL	> 256 µg/mL	4 µg/mL (≈ 4.75 µM)	8 µg/mL (≈ 9.5 µM)	2	2
